Assay results from paper PMC8475556 (Oncoimmunology, 2021).
Like-named read-outs stand apart in the source and are kept apart here. *1 amine or outer side, *2 acyl side, *3 side chain or, on linkers, in order; H or OH if unused. Where a SMILES comes first, the peptide text is derived from it. Bridges are numbered along the chain shown (N, C = ends). Roman numbers before positions name the chains, in order. [ ]: non-standard residue; d: D form. Hexamethylenediamine = C(CCCN[*:2])CCN[*:1]; Dip = N[C@H](C(=O)O)C(c1ccccc1)c1ccccc1; Chg = N[C@H](C(=O)O)C1CCCCC1; NMeA = CN[C@@H](C)C(=O)O

Assays:
Mcl-1 = Mcl-1 by flow cytometry in live primary CLL cells after 24 h treatment; assay type: cell-based, human; conditions: for IC50: Homo sapiens, CLL cell, read-out: IC50 for lowering Mcl-1 (Mcl-1 dMFI)
Outline: (§1)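 Primary CLL cells were thawed and resuspended at 8 × 10^6 cells/mL in high-glucose complete medium (2.5 g/L total glucose). They were plated at 2 × 10^6 per well on confluent OP9 stroma, rested overnight, then treated 24 h with test compound at 0.1% DMSO final. Staining: Fc block, viability dye, CD19/CD5, Foxp3-buffer fix/perm, then intracellular Bcl-2 BV421 or Mcl-1 AF647. Live CD5+CD19+ gate; dMFI = MFI minus FMO; n = 6 donors, 2 experiments pooled.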

pNF-κB p65 = pNF-κB p65 phosphoflow in live primary CLL cells after 24 h treatment; assay type: cell-based, human; conditions: for IC50: Homo sapiens, CLL cell, read-out: IC50 for decrease in pNF-κB p65 (dMFI)
pS6 = pS6 phosphoflow in live primary CLL cells after 24 h treatment; assay type: cell-based, human; conditions: for IC50: Homo sapiens, CLL cell, read-out: IC50 for decrease in pS6 (dMFI)
primary CLL cells = assay: Cell death; assay type: cell-based, human; conditions: for IC50: Homo sapiens, CLL cell, read-out: IC50 for cell death; for primary CLL cells died: cleaved caspase-3
pERK [1] = assay: pERK phosphoflow in live primary CLL cells after 24 h treatment; assay type: cell-based, human; conditions: for IC50: Homo sapiens, CLL cell, read-out: IC50 for decrease in pERK (dMFI)
TRAF1 [2] = assay: TRAF1 by flow cytometry in live primary CLL cells on OP9 after 24 h treatment; assay type: cell-based, human; conditions: for effect on TRAF1 expression: primary CLL cells, 24 h
Bcl-2 = Bcl-2 by flow cytometry in live primary CLL cells after 24 h treatment; assay type: cell-based, human; conditions: for IC50: Homo sapiens, CLL cell, read-out: IC50 for lowering Bcl-2 (Bcl-2 dMFI)
Outline: as §1

[3] = tested on: TRAF1 in the CD40 signaling complex; assay type: cell-based, human; conditions: BV6 5 μM
Outline: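 shCTL or shPKN1 RAJI cells (6 × 10^6) received cycloheximide 3 μg/ml for the indicated times, ± BV6 5 μM, and were lysed in 1% NP-40 with protease/phosphatase inhibitors. For IP1, Protein G magnetic beads were loaded with 0.5 μg anti-CD40 (10 min, RT), then incubated with lysate overnight at 4°C. Unbound material was re-precipitated with 0.5 μg anti-TRAF1 (IP2). Both IPs and lysates were western blotted for TRAF1.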

TRAF1 [4] = assay type: cell-based, human; conditions: 24 h; for IC50: Homo sapiens, Raji, read-out: IC50 for reducing TRAF1; for effect on TRAF1 levels: RAJI cells, 0.1 nM-10 μM
Outline: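 shCTL RAJI cells were seeded at 2 × 10^5 per well in RPMI 1640 with 10% FCS, 2-ME, glutamine, pen/strep and non-essential amino acids. Test compound was added at 0.1 nM–10 μM (0.1% DMSO final) for 24 h. Staining: Fc block, viability dye, Foxp3-buffer fixation/permeabilisation, rat anti-TRAF1 (clone 1F3) with goat anti-rat PE secondary. TRAF1 dMFI = MFI minus FMO background.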

PRK1(h) = PRK1(h) (Homo sapiens, UniProt Q16512); assay: Dose titration of selected inhibitors against PKN1 kinase activity in vitro; assay type: biochemical
pERK [5] = assay: pERK by flow cytometry in RAJI cells after 24 h inhibitor treatment; assay type: cell-based, human

Sequence of PRK1(h) (Q16512 whole entry): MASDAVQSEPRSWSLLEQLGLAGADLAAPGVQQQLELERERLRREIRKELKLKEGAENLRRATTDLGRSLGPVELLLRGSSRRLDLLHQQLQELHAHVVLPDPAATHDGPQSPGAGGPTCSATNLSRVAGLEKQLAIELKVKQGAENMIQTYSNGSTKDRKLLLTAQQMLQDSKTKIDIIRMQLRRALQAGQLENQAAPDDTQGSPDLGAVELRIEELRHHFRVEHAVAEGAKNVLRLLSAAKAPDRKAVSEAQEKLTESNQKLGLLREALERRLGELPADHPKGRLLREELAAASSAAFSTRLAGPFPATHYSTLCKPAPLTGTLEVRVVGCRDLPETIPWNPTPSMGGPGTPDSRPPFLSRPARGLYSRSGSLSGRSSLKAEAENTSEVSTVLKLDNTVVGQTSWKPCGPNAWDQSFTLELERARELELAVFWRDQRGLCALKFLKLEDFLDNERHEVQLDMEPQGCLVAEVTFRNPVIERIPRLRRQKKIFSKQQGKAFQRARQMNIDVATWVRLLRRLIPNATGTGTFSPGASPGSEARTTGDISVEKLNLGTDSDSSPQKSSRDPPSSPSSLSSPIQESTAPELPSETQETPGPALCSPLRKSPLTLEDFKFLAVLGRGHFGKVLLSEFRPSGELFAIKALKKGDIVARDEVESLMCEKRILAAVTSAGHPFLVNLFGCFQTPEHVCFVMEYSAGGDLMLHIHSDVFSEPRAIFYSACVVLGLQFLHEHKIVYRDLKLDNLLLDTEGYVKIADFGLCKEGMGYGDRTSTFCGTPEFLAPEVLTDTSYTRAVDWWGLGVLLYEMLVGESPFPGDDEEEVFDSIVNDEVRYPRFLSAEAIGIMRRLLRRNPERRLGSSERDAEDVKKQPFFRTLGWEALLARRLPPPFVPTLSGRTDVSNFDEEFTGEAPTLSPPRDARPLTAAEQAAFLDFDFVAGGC

Clc1ccc(C2(c3ccc(-c4cn[nH]c4)cc3)CCNCC2)cc1 [AT7867]
effect on Mcl-1 expression (Mcl-1; primary CLL cells): did not affect
effect on levels of pNF-κB (pNF-κB p65; primary CLL cells): did not affect
effect on pS6 (pS6; primary CLL cells): slightly reduced
effect on cell death (primary CLL cells; primary CLL cells, 24 h): no effect
effect on pERK (pERK [1]; primary CLL cells): slightly reduced
effect on TRAF1 expression (TRAF1 [2]): no effect
effect on Bcl-2 expression (Bcl-2; primary CLL cells): did not affect

CN[C@@H](C)C(=O)N[C@H](C(=O)N1CCC[C@H]1C(=O)N[C@H](C(=O)NCCCCCCNC(=O)[C@@H](NC(=O)[C@@H]1CCCN1C(=O)[C@@H](NC(=O)[C@H](C)NC)C1CCCCC1)C(c1ccccc1)c1ccccc1)C(c1ccccc1)c1ccccc1)C1CCCCC1 [BV6] (I: H-[NMeA][Chg]P[Dip] / II: H-[NMeA][Chg]P[Dip]; linker I:C-II:C via Hexamethylenediamine)
cytosolic pool of TRAF1 (IP2) ([3]; RAJI cells, cycloheximide): not sensitive
CD40 associated TRAF1 protein ([3]; shCTL RAJI cells (presence of PKN1), cycloheximide 6 h): rescued
CD40 associated TRAF1 protein ([3]; shPKN1 RAJI cells (absence of PKN1), cycloheximide): partially rescued

CC(=O)c1cnc2ccc(-c3cc(Cl)c(O)c(Cl)c3)nc2c1N[C@H]1CC[C@H](CN(C)C)CC1 [OTSSP167]
IC50 (TRAF1 [4]): 0.018 µM
IC50 (Mcl-1): 0.0257 µM
IC50 (pNF-κB p65): 0.32 µM
IC50 (pS6): 0.31 µM
IC50 (PRK1(h)): 0.011 µM
IC50 (primary CLL cells; 24 h): 0.0459 µM
reduction of IC50 for cell death compared to treatment alone (primary CLL cells; OTSSP167 with 1 nM venetoclax versus OTSSP167 alone): 1.9 fold
cells survived treatment (primary CLL cells; primary CLL cells, suboptimal concentration 50 nM): 20–50%
primary CLL cells died (primary CLL cells; suboptimal 10 nM alone, 24 h): < 15%
pERK levels (pERK [5]): decreased only at the highest levels
IC50 (pERK [1]): 1.04 µM
IC50 (Bcl-2): 0.0498 µM

CCCCNc1ncc2c(-c3ccc(CN4CCN(C)CC4)cc3)cn([C@H]3CC[C@H](O)CC3)c2n1 [UNC-2025]
effect on TRAF1 levels (TRAF1 [4]): increased rather than decreased

CC(C)c1cc(CNc2nc(Nc3cc(C4CC4)[nH]n3)cc(N3CCN(C)CC3)n2)on1 [XL-228]
IC50 (TRAF1 [4]): 2.3 µM
IC50 (Mcl-1): 2.54 µM
IC50 (pNF-κB p65): 2.47 µM
IC50 (pS6): 1.44 µM
cells survived treatment (primary CLL cells; primary CLL cells, suboptimal concentration 4 μM): 20–50%
IC50 (pERK [1]): 2.23 µM
IC50 (Bcl-2): 3.52 µM

CC1(COc2ccc3c(c2)ncn3-c2ccc3cccc(N4CCC(N)CC4)c3n2)COC1 [crenolanib, Crenolanib]
effect on TRAF1 levels (TRAF1 [4]): increased rather than decreased

CC(C)NC[C@@H](C(=O)N1CCN(c2ncnc3c2[C@H](C)C[C@H]3O)CC1)c1ccc(Cl)cc1 [ipatasertib, Ipatasertib]
IC50 (TRAF1 [4]): > 10 µM

C[C@@H]1CCN(C(=O)CC#N)C[C@@H]1N(C)c1ncnc2[nH]ccc12 [tofacitinib]
effect on TRAF1 levels (TRAF1 [4]): minimal effects

Cn1ncc(Cl)c1-c1cc(C(=O)N[C@H](CN)Cc2ccc(F)c(F)c2)oc1Cl [uprosertib, Uprosertib]
IC50 (TRAF1 [4]): 4.9 µM

CC1(C)CCC(CN2CCN(c3ccc(C(=O)NS(=O)(=O)c4ccc(NCC5CCOCC5)c([N+](=O)[O-])c4)c(Oc4cnc5[nH]ccc5c4)c3)CC2)=C(c2ccc(Cl)cc2)C1 [venetoclax]
IC50 (primary CLL cells; 24 h): 0.00991 µM
primary CLL cells died (primary CLL cells; suboptimal 1 nM alone, 24 h): < 15%
decrease of IC50 for cell death compared to treatment alone (primary CLL cells; venetoclax with 10 nM OTSSP167 versus venetoclax alone): 5.8 fold
patients whose CLL cells were enriched for TRAF1hi cells after treatment (TRAF1 [2]; dose that resulted in approximately 50% death): 4 of 6
effect on TRAF1 expression (TRAF1 [2]): lack of effect
